Measured values from different studies.
Each line is one published result; the experiments were not run side by side.
Read-out: enzyme activity
Action: inhibitor
rep main protease: Replicase polyprotein 1ab, main protease (rep, Severe acute respiratory syndrome coronavirus 2, UniProt P0DTD1)
rep papain-like protease: Replicase polyprotein 1ab, papain-like protease (rep, Severe acute respiratory syndrome coronavirus 2, UniProt P0DTD1)

SMILES	target	technique	tested at	time	pH	inhibition
NC(=S)NNc1ccc(S(N)(=O)=O)cc1	rep main protease	–	20 µM	–	–	42.1%
COc1cc(C)cc2c1C(=O)C=CC2=O	rep main protease	–	1 µM	–	–	75.6%
CC(C)C[C@H](NC(=O)[C@@H](NC(=O)OCc1ccccc1)C(C)(C)C)C(=O)N(C)N(C#N)CCC(N)=O	rep main protease	fluorescence	50 µM	–	pH 7.2	100%
O=c1c(O)c(-c2cc(O)c(O)c(O)c2)oc2cc(O)ccc12	rep main protease	–	10 µM	–	–	62.5%
C[C@@H]1O[C@@H](OC[C@H]2O[C@@H](OCCc3ccc(O)c(O)c3)[C@H](OC(=O)/C=C/c3ccc(O)c(O)c3)[C@@H](O)[C@@H]2O)[C@H](O)[C@H](O)[C@H]1O	rep papain-like protease	–	50 µM	–	–	2.5%
COCOc1cc(C)cc2c1C(=O)C=CC2=O	rep main protease	–	1 µM	–	–	4.6%
Cn1c(C(=O)Nc2ccc3c(c2)OCCO3)cc2c(=O)n3ccccc3nc21	rep main protease	–	1 mM	–	–	96%
Cn1c(=O)n(C)c2cc(CNc3ccc4c(c3)OCO4)ccc21	rep main protease	–	20 µM	–	–	22.3%
COc1c(O)cc(O)c2c(=O)cc(-c3ccccc3)oc12	rep main protease	–	100 µM	–	–	3.6%
O=C(Nc1ccccc1F)c1cc2c(=O)n3ccccc3nc2n1Cc1ccccc1	rep main protease	–	1 mM	–	–	71%
O=C(NC[C@H](NC(=O)c1cncc2sccc12)c1ccc2ccccc2c1)c1cocn1	rep main protease	–	5 µM	–	–	19.1%
O=C(Nc1cccc(C(F)(F)F)c1)c1ccc([N+](=O)[O-])o1	rep main protease	–	20 µM	–	–	1.47%
Cc1ccc(NC(=O)c2cc3c(=O)n4cccc(C)c4nc3n2C)cc1Cl	rep main protease	–	1 mM	–	–	75%
O=C1CC(c2c(O)cccc2O)Oc2cc(O)cc(O)c21 (centres unmarked)	rep main protease	–	20 µM	–	–	26.5%
O=C(O)/C=C/c1ccc(O)c(O)c1	rep main protease	FRET	10 µM	10 min	–	< 25%
CC(C)C[C@H](NC(=O)OCc1ccccc1)C(=O)N(C)N(C#N)CCC(N)=O	rep main protease	fluorescence	50 µM	–	pH 7.2	100%
O=C(/C=C/c1ccc2ncccc2c1)N1CCC[C@@]2(CCN(C(=O)c3cc(=O)[nH]c(=O)[nH]3)C2)C1	rep main protease	–	5 µM	–	–	18%
O=C(O)[C@H]1O[C@@H](Oc2cc3oc(-c4ccc(O)cc4)cc(=O)c3c(O)c2O)[C@H](O)[C@@H](O)[C@@H]1O	rep main protease	–	100 µM	–	–	76.8%
C=C[C@@H]1C[C@]1(NC(=O)[C@@H]1C[C@@H]2CN1C(=O)[C@H](C(C)(C)C)NC(=O)O[C@@H]1C[C@H]1CCCCCc1nc3ccc(OC)cc3nc1O2)C(=O)NS(=O)(=O)C1CC1.O	rep main protease	–	20 µM	–	–	1.19%
O=C1C=CC(=O)c2ccccc21	rep main protease	–	0.1 µM	–	–	25%
Cc1ncc(/C=C\C(=O)N2C[C@@H](NC(=O)c3ccc[nH]c3=O)CC3(CCOCC3)C2)c(=O)[nH]1	rep main protease	–	5 µM	–	–	15.5%

SMILES	target	technique	tested at	time	pH	inhibition
COc1cc(CC(C)NCc2cc(NC(=O)c3ccccn3)cc(C(=O)N(C)C)c2)ccc1O (centres unmarked)	rep main protease	–	100 µg/mL	–	–	5.47%
COc1ccc(OC)c2c1C(=O)C=CC2=O	rep main protease	–	0.1 µM	–	–	8.9%
CC1(C)C=Cc2c(ccc3c2OC[C@@H](c2ccc(O)cc2O)C3)O1	rep main protease	–	8 µM	–	–	17.4%
COC(=O)C1=CO[C@@H](O[C@@H]2O[C@H](CO)[C@@H](O)[C@H](O)[C@H]2O)[C@@H]2[C@@H](C)[C@@H](O)C[C@H]12	rep main protease	–	100 µM	–	–	10.6%
O=c1oc2c(O)c(O)cc3c(=O)oc4c(O)c(O)cc1c4c23	rep main protease	FRET	10 µM	10 min	–	> 50%
O=C(O)c1cc(O)c2c(c1)C(=O)c1cccc(O)c1C2=O	rep main protease	–	10 µM	–	–	7.8%
Clc1nc2ccccc2cc1/C=N\c1ccc(Br)nc1	rep papain-like protease	–	100 µM	–	–	6.2%
Cn1cc2c(n1)c(=O)n(Cc1ccc(F)cc1)c1nn(Cc3ccccc3)c(=O)n21	rep main protease	–	20 µM	–	–	14.9%
CCc1ccc(NC(=O)c2cc3c(=O)n4ccccc4nc3n2C)cc1	rep main protease	–	100 µM	–	–	49%
O=C(O)c1cc(O)c2c(c1)[C@H]([C@H]1c3cc(C(=O)O)cc(O)c3C(=O)c3c(O[C@@H]4O[C@H](CO)[C@@H](O)[C@H](O)[C@H]4O)cccc31)c1cccc(O[C@@H]3O[C@H](CO)[C@@H](O)[C@H](O)[C@H]3O)c1C2=O	rep main protease	–	20 µM	–	–	100%
Cc1cccn2c(=O)c3cc(C(=O)Nc4ccc(N(C)C)cc4)n(C)c3nc12	rep main protease	–	100 µM	–	–	33%
C/C=C1\C(OC2OC(CO)C(O)C(O)C2O)OC=C(C(=O)OC)C1CC(=O)OCCc1ccc(O)c(O)c1 (centres unmarked)	rep main protease	–	20 µM	–	–	93.8%
Cc1ccc2nc(Cl)c(/C=N/NC(=O)c3ccncc3)cc2c1	rep papain-like protease	–	10 µM	–	–	9.2%
O=C(O)c1cc(N(Cc2ccccc2O)Cc2cc(O)ccc2O)ccc1O	rep main protease	–	20 µM	–	–	-1.57%
Cc1ccc2nc(Cl)c(C=Nc3cc(Br)ccn3)cc2c1	rep papain-like protease	–	100 µM	–	–	23.9%
O=C1C=CC(=O)c2c(O)cccc21	rep main protease	–	10 µM	–	–	102%
COc1cc(C[C@@H](C)[C@@H](C)Cc2cc(O)c(OC)c(OC)c2)cc(O)c1OC	rep papain-like protease	FRET	8 µM	–	–	51.4%
C[C@@H]1O[C@@H](O[C@@H]2[C@@H](O)[C@H](OCCc3ccc(O)c(O)c3)O[C@H](CO)[C@H]2OC(=O)/C=C/c2ccc(O)c(O)c2)[C@H](O)[C@H](O)[C@H]1O	rep main protease	–	100 µM	–	–	97%
O=C(O)Cc1ccc(O)c([N+](=O)[O-])c1	rep main protease	FRET	10 µM	10 min	–	< 25%
CCOC(=O)c1ccc(OC(=O)CCCCCNC(=N)N)cc1	rep main protease	–	10 µM	–	–	3%
